Measured values taken from paper PMC10448436 (Journal of medicinal chemistry, 2022).

Columns and labels:
[1] = In vitro stability of the formulated radioligand; type: physicochemical
Procedure, shortened: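 After HPLC purification, the radiotracer fraction was collected into Tween 80 and ethanol, evaporated and redissolved in 5 mL sterile normal saline. It was then passed through a 0.22 μm filter. The formulated solution was checked for radiolysis up to 90 min.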

[2] = biological target: T1, TARP γ−8 (Rattus norvegicus, UniProt Q8VHW5); test: PET imaging in rat brain; type: in vivo, Sprague-Dawley rats
T1 sequence (Q8VHW5 1-421): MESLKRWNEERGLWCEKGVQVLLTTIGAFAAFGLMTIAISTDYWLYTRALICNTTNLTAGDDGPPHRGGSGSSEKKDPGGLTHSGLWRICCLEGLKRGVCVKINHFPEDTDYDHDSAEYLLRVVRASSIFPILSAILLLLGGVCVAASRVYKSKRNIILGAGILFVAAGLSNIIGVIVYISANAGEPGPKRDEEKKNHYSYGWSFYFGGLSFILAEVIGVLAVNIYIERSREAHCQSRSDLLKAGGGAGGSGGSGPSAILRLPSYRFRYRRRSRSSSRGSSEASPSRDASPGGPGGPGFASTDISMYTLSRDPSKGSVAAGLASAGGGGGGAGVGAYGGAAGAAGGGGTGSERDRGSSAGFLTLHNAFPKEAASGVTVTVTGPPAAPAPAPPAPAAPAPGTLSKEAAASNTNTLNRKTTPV
Procedure, shortened: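 Male Sprague-Dawley rats (210−230 g) were kept under 1–2% isoflurane. The 11C-labelled test compound was injected via tail-vein catheter (38.5 ± 2.8 MBq, 0.3 ± 0.2 nmol), followed by a dynamic 3D PET scan for 60 min, co-registered to an MR template. Decay-corrected data were expressed as SUV, and BPND maps were derived by SRTM. Mean ± SD, n = 3.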

[3] = biological target: T1, TARP γ−8; test: In vitro autoradiography on rat brain sections; type: binding
Procedure, shortened: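 Frozen rat brain sections (stored −80 °C) were pre-incubated in 50 mM Tris-HCl for 20 min at ambient temperature, then incubated with the 11C-labelled test compound. For blocking, unlabelled inhibitor (1 μM) was added to the incubation solution beforehand. Sections were washed three times in ice-cold buffer, dipped 10 s in cold water, cold-air dried and exposed to imaging plates. ROI radioactivity was read as PSL/mm2.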

[4] = Shake-flask logD7.4; type: physicochemical; conditions: pH 7.4
[5] = biological target: T2, 5-HT1A (Homo sapiens, UniProt P08908); test: Off-target counter screen at 10 μM; type: binding; conditions: read-out: target inhibition, 5-HT1A
T2 sequence (P08908 1-422): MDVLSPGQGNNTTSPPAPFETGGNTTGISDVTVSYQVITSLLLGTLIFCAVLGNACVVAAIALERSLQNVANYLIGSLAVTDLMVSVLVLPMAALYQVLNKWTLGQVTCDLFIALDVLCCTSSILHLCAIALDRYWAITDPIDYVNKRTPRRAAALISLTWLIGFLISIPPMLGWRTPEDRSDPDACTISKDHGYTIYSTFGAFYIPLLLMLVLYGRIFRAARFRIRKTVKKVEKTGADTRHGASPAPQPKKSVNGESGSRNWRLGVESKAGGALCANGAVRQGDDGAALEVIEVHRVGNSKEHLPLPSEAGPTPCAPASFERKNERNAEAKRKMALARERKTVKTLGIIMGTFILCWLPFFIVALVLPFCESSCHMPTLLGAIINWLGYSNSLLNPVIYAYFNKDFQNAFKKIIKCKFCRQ

[6] = tested on: ionotropic glutamate receptors (iGluR); test: Off-target counter screen at 10 μM; type: binding
[7] = biological target: DOR (delta opioid receptor) (Homo sapiens, UniProt P41143); test: Off-target counter screen at 10 μM; type: binding; conditions: read-out: target inhibition, DOR
[8] = tested on: 5-HT1A, Alpha2C and DOR; test: Follow-up binding assays, selectivity towards TARP γ−8; conditions: follow-up 5-HT1A
[9] = biological target: T3, Alpha2C (Homo sapiens, UniProt P18825); test: Off-target counter screen at 10 μM; type: binding; conditions: read-out: target inhibition, Alpha2C
T3 sequence (P18825 1-462): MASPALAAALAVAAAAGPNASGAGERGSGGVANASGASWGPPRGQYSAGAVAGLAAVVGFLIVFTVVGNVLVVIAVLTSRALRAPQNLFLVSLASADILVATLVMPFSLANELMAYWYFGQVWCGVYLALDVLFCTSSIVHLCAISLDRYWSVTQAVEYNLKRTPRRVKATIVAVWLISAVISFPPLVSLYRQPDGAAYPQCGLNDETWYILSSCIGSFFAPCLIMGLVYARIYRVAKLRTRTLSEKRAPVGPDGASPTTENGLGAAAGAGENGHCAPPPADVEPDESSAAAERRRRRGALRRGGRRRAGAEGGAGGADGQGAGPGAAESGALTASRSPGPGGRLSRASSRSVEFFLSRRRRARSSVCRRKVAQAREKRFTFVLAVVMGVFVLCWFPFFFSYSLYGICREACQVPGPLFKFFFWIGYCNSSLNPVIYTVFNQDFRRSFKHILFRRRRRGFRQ

[10] = tracer [11C]8, blocking with 8 (1 μM)
[11] = tracer [11C]15, pretreatment with JNJ-55511118 (1 mg/kg), rat

Chain of DOR (delta opioid receptor) (P41143 whole entry): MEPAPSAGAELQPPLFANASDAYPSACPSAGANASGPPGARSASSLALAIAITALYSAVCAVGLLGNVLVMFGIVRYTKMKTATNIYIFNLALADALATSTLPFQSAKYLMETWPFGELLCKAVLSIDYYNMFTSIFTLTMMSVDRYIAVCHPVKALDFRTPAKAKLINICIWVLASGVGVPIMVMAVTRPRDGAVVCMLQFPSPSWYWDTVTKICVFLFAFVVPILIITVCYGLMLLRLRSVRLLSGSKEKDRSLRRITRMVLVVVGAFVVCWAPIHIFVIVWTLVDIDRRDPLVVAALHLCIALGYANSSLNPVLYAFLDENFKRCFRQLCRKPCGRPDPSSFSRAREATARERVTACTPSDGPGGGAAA

[11CH3]c1ccc2nc(C3CCC3)n(-c3ccc4[nH]c(=O)sc4c3)c2n1 [[^11C]8, 6-(2-cyclobutyl-5-[^11C]methyl-3H-imidazo[4,5-b]pyridin-3-yl)benzo[d]thiazol-2(3H)-one]
radiolysis in the formulated solution ([1]; up to 90 min): no radiolysis was observed
in vitro stability ([1]; up to 90 min after formulation): > 95%
maximum SUV in the brain ([2]; at 2.5 min, baseline, rat): 0.4
blood brain barrier penetration ([2]; rat PET, baseline): failed to penetrate the blood brain barrier
change of bound radioactivity in cerebellum (reference region) [3, 10]: no notable change
reduction of bound radioactivity in hippocampus [3, 10]: 83%

O=c1[nH]c2ccc(-c3c(Cl)cccc3OC(F)(F)F)cc2[nH]1 [JNJ-55511118, reference compound]
reduction of BPND values [2, 11]: 66–81%
reduction of radioactivity uptake in hippocampus based on AUC [2, 11]: 35–47%
reduction of uptake in hippocampus ([3]; tracer [11C]15, blocking with JNJ-55511118 (1 μM)): 77%

Cc1ccc2nc(C3CCC3)n(-c3ccc4[nH]c(=O)sc4c3)c2n1 [Compound 8, 6-(2-Cyclobutyl-5-methyl-3H-imidazo[4,5-b]pyridin-3-yl)benzo[d]thiazol-2(3H)-one]
logD [4]: 2.3 ± 0.06

Cc1ccc2nc(C3CCC3)n(-c3ccc4[nH]ncc4c3)c2n1 [Compound 15, 2-Cyclobutyl-3-(1H-indazol-5-yl)-5-methyl-3H-imidazo[4,5-b]pyridine]
logD [4]: 2.5 ± 0.01
inhibition at 10 µM [5]: > 50%
interaction with related iGlu receptor family [6]: no substantial interaction
inhibition at 10 µM [7]: > 50%
selectivity towards TARP γ−8 among any other tested CNS targets [8]: greater than 750 fold
inhibition at 10 µM [9]: > 50%
